{"source": "ChEMBL document CHEMBL4627265", "about": "“Optimization of 8-oxoadenines with toll-like-receptor 7 and 8 activity” (Bioorg Med Chem Lett, 2020)", "key": {"[1]": {"target": "T1, Toll-like receptor 8 (Homo sapiens) (UniProt Q9NR97)", "T1 sequence (whole entry)": "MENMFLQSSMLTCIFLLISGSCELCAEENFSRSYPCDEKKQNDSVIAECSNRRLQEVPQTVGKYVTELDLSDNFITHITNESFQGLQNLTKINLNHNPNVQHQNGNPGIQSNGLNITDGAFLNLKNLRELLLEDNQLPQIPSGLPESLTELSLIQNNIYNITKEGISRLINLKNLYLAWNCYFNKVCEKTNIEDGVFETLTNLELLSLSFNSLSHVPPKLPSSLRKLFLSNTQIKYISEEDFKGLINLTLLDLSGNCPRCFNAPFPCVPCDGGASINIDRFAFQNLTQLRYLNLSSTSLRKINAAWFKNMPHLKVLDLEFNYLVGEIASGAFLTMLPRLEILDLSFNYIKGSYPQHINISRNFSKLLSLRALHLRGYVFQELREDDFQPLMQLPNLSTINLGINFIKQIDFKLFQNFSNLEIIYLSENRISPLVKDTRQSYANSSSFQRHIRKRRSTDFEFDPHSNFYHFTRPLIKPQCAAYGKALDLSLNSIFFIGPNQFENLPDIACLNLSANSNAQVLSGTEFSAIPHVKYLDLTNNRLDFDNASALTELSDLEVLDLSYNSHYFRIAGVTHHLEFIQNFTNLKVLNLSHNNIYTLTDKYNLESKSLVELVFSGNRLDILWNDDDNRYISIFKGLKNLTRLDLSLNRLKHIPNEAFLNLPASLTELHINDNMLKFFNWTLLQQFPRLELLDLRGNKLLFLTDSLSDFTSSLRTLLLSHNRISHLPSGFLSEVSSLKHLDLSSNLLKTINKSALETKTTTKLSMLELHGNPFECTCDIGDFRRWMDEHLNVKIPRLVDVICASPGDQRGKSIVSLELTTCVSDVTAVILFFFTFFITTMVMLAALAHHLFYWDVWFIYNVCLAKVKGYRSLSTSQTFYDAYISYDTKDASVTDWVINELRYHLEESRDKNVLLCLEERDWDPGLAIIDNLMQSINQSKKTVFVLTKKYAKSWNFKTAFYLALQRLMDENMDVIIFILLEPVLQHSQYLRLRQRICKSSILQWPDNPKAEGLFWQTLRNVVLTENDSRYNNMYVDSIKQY", "assay": "Agonist activity at TLR8 in human PBMC assessed as induction of myeloid dendritic cell maturation by measuring CD86 level at 0.1 uM after 6 hrs by flow cytometry", "type": "cell-based", "procedure,_shortened": "(§1)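 hPBMCs stimulated 6 h at a single 0.1 μM dose; HLA-DR, MHC-I, CD80 and CD86 on mDCs and pDCs measured by flow cytometry, expressed as fold change versus unstimulated cells. Mean ± SD of three independent experiments in three different donors.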"}, "[2]": {"target": "T2, Toll-like receptor 7 (Homo sapiens) (UniProt Q9NYK1)", "T2 sequence (whole entry)": "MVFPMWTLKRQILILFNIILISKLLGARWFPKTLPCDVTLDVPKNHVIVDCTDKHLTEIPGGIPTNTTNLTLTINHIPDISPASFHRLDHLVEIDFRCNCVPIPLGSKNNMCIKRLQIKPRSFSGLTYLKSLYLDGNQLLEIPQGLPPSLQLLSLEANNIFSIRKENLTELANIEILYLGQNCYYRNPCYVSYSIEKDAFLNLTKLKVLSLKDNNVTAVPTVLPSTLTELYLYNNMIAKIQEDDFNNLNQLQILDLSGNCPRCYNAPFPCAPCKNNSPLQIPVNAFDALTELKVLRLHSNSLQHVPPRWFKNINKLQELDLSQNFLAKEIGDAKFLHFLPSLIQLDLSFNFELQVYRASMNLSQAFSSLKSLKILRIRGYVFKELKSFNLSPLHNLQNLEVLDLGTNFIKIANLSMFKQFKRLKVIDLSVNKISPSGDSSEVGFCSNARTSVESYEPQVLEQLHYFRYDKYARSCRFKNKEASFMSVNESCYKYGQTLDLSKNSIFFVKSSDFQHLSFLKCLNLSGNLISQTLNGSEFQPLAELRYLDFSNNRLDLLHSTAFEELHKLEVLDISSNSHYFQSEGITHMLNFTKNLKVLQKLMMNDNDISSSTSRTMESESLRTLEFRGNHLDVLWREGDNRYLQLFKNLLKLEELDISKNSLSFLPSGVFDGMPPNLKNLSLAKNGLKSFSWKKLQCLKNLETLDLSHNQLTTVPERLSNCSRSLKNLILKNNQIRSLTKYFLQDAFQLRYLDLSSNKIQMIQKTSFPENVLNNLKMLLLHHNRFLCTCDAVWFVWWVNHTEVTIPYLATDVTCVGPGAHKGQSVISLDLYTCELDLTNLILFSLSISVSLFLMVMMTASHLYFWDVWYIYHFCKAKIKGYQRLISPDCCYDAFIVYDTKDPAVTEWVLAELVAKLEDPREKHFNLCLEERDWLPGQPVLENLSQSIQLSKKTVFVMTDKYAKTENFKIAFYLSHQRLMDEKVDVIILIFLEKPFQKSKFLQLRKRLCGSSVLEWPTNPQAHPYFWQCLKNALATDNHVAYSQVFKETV", "assay": "Agonist activity at TLR7 in human PBMC assessed as induction of plasmacytoid dendritic cell maturation by measuring CD80 level at 0.1 uM after 6 hrs by flow cytometry", "type": "cell-based", "procedure,_shortened": "as §1"}}, "note": "The source made the active and inactive calls. The rule behind the calls is not given here."}
{"molecule": "Nc1nc(OCCCCO)nc2c1[nH]c(=O)n2CC1CCNCC1", "values": [{"measurement": "Activity", "setting": "[1]", "value": "inactive"}, {"measurement": "Activity", "setting": "[2]", "value": "inactive"}]}
